In ChEMBL document CHEMBL1142864, “Potential cancer chemopreventive in vitro activities of monomeric xanthone derivatives from the marine algicolous fungus Monodictys putredinis” (J Nat Prod, 2007) one finds inhibition, Activity and IC50 data, which are given here for 6 compounds.

The source made the active and inactive calls. The calls are words filed in the database; no cut-off is given here.

Data set [1] relates to Cyp1A (Rattus norvegicus). Put plainly: Inhibition of beta-naphthoflavone-induced Cyp1A in rat H4IIE cell at 50 uM. Particulars: H4IIE cells with beta-naphthoflavone-induced Cyp1A.
Data set [2] addresses Prostaglandin G/H synthase 1 (Homo sapiens) (UniProt P23219). In words: Inhibition of COX1 at 100 uM. The method, boiled down: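 COX-1 (prostaglandin G/H synthase) activity followed by oxygen consumption during conversion of arachidonic acid to prostaglandins; single concentration 100 µM; IC50 only if inhibition exceeds 50%.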
A short description of data set [3]: Cytotoxicity against mouse Hepa 1c1c7 cells upto 400 uM. Type of data set: cell-based. The method, boiled down:
(§1)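 Hepa 1c1c7 murine hepatoma cultures exposed in parallel with the QR induction assay; tested up to 400 µM for one hydroxanthone and up to 50 µM for the others; cytotoxicity judged alongside QR specific activity.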

Data set [4] can be described thus: Inhibition of beta-naphthoflavone-induced Cyp1A in rat […] cell. The format is cell-based. The method, boiled down:
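Enzyme source: homogenates of β-naphthoflavone-induced H4IIE rat hepatoma cells. Cyp1A activity measured as dealkylation of 3-cyano-7-ethoxycoumarin to fluorescent 3-cyano-7-hydroxycoumarin, expressed in nmol/min/mg protein. α-Naphthoflavone positive control. Dose-response to IC50; percent inhibition given at 50 µM final concentration.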

A short description of data set [5]: DPPH radical scavenging activity upto 250 uM. The format is functional. The method, boiled down: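 Photometric reaction with stable DPPH free radical in microplate format, compounds up to 250 µM.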
Background: DPPH is a stable violet radical that fades when it is reduced.

In data set [6] the target is T1, Aromatase (Homo sapiens, UniProt P11511).
T1 sequence (P11511 whole entry): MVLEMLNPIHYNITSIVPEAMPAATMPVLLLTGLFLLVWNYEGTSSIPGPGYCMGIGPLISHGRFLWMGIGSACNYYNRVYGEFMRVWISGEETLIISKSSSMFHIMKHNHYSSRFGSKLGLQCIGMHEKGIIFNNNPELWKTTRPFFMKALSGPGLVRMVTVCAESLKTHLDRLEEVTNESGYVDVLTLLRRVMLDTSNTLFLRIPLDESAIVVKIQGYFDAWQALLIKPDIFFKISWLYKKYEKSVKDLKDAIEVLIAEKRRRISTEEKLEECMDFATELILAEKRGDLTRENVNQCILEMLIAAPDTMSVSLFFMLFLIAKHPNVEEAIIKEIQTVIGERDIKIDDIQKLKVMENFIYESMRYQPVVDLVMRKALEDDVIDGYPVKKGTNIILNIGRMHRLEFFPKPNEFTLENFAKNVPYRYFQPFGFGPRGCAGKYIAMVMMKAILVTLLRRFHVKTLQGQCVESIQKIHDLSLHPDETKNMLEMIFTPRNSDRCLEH
In words: Inhibition of human recombinant aromatase at 50 uM.

The nature of data set [7]: Superoxide anion radical scavenging activity upto 50 uM. The format is functional. The method, boiled down:
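Superoxide anion generated by xanthine oxidase oxidising hypoxanthine to uric acid; scavenging tested up to 50 µM.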

Data set [8] deals with T1, Aromatase. Put plainly: Inhibition of human recombinant aromatase.
Data set [9] can be described thus: Cytotoxicity against mouse Hepa 1c1c7 cells upto 50 uM. The format is cell-based. The method, boiled down: as §1

Prostaglandin G/H synthase 1 (Homo sapiens), sequence (P23219 whole entry): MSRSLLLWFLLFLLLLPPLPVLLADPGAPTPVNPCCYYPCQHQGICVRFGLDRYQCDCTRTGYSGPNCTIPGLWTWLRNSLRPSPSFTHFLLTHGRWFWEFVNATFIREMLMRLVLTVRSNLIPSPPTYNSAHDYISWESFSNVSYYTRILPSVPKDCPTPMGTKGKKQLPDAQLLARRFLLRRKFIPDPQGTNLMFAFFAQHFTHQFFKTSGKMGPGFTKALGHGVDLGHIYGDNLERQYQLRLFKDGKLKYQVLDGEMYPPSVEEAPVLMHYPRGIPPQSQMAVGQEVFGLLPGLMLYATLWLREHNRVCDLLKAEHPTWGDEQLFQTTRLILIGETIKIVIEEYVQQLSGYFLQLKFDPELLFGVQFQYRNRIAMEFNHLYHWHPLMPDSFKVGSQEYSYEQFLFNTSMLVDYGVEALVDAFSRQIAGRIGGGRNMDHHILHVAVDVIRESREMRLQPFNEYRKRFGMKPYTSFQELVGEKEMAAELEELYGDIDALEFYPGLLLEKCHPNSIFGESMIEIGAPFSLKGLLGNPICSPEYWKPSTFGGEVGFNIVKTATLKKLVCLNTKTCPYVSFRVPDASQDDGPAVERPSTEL

One may read the inhibition as how much of the control response was suppressed. The IC50 is the concentration at which inhibition is half-maximal. As for `Cc1cc(O)c2c(c1)O[C@]1(C)[C@@H](O)[C@@H](O)C[C@H](O)[C@@H]1C2=O` [MONODICTYSIN A], the results for the inhibition at 50 µM (in data set [1]; at Aromatase [6]) were 40% and 32%, respectively. The compound further gave an inhibition in [2] of under 50%. Moreover, the Activity result in data set [3] was “Not Active”. In data set [4], this compound registered an IC50 of over 50 µM. For the same compound, the outcome in data set [5] and in data set [7] was inactive.
In data set [2], `COc1cc(O)c2c(c1)O[C@]1(C)[C@@H](O)[C@@H](C)C[C@H](O)[C@@H]1C2=O` [MONODICTYSIN C] gave an inhibition of under 50%. Further, the results for the IC50 (on Aromatase [8]; in [4]) were 28.3 µM and 3 µM, respectively. Further, in [9], the Activity entry is reported as “Not Active”. Moreover, the result in [5] and in data set [7] was inactive.
In data set [2], `Cc1cc(C(=O)O)c2c(=O)c3c(O)cccc3oc2c1` [MONODICTYXANTHONE] yielded an inhibition of under 50%. This compound also registered an IC50 in data set [4] of 34.8 µM. In addition, the result in data set [5] and in data set [7] was inactive. Moreover, the inhibition at 50 µM on Aromatase [6] is 37%.
Turning to `Cc1cc(O)c(C(=O)c2c(O)cccc2O)c(C(=O)O)c1` [MONODICTYPHENONE], the inhibition at 50 µM in data set [1] came out at 28%; on Aromatase [6], 25%. This compound also displayed an inhibition in [2] of under 50%. For the same compound, the IC50 in data set [4] is over 50 µM. For the same compound, the result in data set [5] and in data set [7] was inactive.
`C[C@H]1C[C@H](O)[C@@H]2C(=O)c3c(O)cccc3O[C@]2(C)[C@H]1O` [MONODICTYSIN B] yielded an inhibition in data set [2] of under 50%. For the same compound, the Activity result in data set [9] is listed as “Not Active”. The IC50 in [4] was found to be 23.3 µM. The result in data set [5] and in data set [7] was inactive. Moreover, at Aromatase [6], the inhibition at 50 µM was found to be 9%.
The compound `O=c1cc(-c2ccccc2)oc2c1ccc1ccccc12` [ALPHA-NAPHTHOFLAVONE] had an IC50 in [4] of 0.0035 µM.
